Test results from ChEMBL document CHEMBL1129409, “5-HT1D receptor agonist properties of novel 2-[5-[[(trifluoromethyl)sulfonyl]oxy]indolyl]ethylamines and their use as synthetic intermediates” (J Med Chem, 1996).

Legend:
[1] = target: T1, 5-hydroxytryptamine receptor 1A (Homo sapiens, UniProt P08908); experiment: Compound was tested for binding affinity against cloned human 5-hydroxytryptamine 1A receptor expressed in CHO-K1 cells.; format: cell-based
T1 sequence (P08908 whole entry): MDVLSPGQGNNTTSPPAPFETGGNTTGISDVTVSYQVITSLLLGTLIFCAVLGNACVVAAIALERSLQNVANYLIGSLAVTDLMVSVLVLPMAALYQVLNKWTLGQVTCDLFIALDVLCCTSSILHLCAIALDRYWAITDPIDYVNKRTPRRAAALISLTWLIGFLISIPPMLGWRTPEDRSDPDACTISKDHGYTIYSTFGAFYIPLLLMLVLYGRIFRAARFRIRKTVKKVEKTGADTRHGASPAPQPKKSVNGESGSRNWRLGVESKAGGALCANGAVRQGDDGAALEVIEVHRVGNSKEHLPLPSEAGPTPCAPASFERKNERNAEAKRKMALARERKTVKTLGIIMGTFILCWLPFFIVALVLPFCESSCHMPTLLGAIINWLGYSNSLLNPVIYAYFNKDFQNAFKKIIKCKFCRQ
Outline: (§1)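 CHO cell membranes expressing cloned human 5-HT1A, 5-HT1Dα or 5-HT1Dβ receptors, or rat D2 receptors (20-60 µg protein). Buffers at pH 7.4: 50 mM Tris/5 mM MgCl2 (5-HT1A); the same with 0.1% ascorbic acid (5-HT1D); 20 mM HEPES/10 mM MgSO4 (D2). Nonspecific binding defined with lisuride, serotonin and haloperidol respectively. 11 concentrations in duplicate, 1 h at room temperature (5-HT1D protected from light), filtration.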

[2] = Distribution coefficient (LogD) of compound reported; format: physicochemical; settings: octanol/water
Outline: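 log D calculated with Pallas version 1.2.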

[3] = test system: Cavia porcellus; experiment: The level of 5-HIAA (prefrontal cortex) measured by means of HPCL with electrochemical detection methods at 50(umol/kg, sc); format: functional
Outline: (§2)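 Male Dunkin-Hartley guinea pigs dosed sc in 0.25% methylcellulose (citric acid added for free bases), 5 mL/kg. Decapitated 60 min after dosing; prefrontal cortex and hypothalamus dissected on ice and stored at -80 °C. 5-HT and 5-HIAA measured by HPLC-electrochemical detection. Expressed as % of vehicle controls, mean ± SEM (n=4-5); ANOVA with Fisher's PLSD.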

[4] = target: T2, 5-hydroxytryptamine receptor 1D (Homo sapiens, UniProt P28221); experiment: (§3) Compound was tested for binding affinity against cloned human 5-hydroxytryptamine 1D receptor alpha expressed in CHO-K1 cells.; format: cell-based; outline: as §1
[5] = test system: Cavia porcellus; experiment: The level of 5-HT (hypothalamus) measured by means of HPCL with electrochemical detection methods at 50(umol/kg, sc); format: functional; outline: as §2
[6] = test system: Cavia porcellus; experiment: Effect of 50(umol/kg, sc) compound on guinea pig rectal temperature; Hypothermia 0-60 delta degree C; format: functional
Outline: (§4)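 Male guinea pigs housed individually at least 1 h before testing, groups of five. Compound given sc in 0.25% methylcellulose (equimolar citric acid for free bases), 5 mL/kg. Rectal probe inserted 3-4 cm; temperature read before dosing and at 60 min. Reported as change from the 0 min value, mean ± SEM (n=4-5).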

[7] = target: 5-hydroxytryptamine receptor 1B (Homo sapiens, UniProt P28222); experiment: Compound was tested for binding affinity against cloned human 5-hydroxytryptamine 1D receptor beta expressed in CHO-K1 cells.; format: cell-based
[8] = test system: Cavia porcellus; experiment: The level of 5-HIAA (hypothalamus) measured by means of HPCL with electrochemical detection methods at 50(umol/kg, sc); format: functional; outline: as §2
[9] = test system: Cavia porcellus; experiment: Effect of 12.5 (umol/kg, sc) compound on guinea pig rectal temperature; Hypothermia 0-60 delta degree C; format: functional; outline: as §4
[10] = test system: Cavia porcellus; experiment: The level of 5-HT (prefrontal cortex) measured by means of HPCL with electrochemical detection methods at 50(umol/kg, sc); format: functional; outline: as §2
[11] = target: T2, 5-hydroxytryptamine receptor 1D; experiment: Displacement of [3H]-5-HT from human 5-hydroxytryptamine 1D receptor alpha expressed in HEK 293 cells; format: cell-based, HEK293
Outline: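 HEK 293 microsomal membranes expressing human 5-HT1Dα or 5-HT1Dβ, in 50 mM Tris-HCl buffer with 4 mM CaCl2, 0.1% ascorbic acid, pargyline and leupeptine. [3H]-5-HT (final 0.01-150 nM) incubated with membranes and displacer for 30 min at 25 °C. Glass-fibre filtration, then scintillation counting. Nonspecific binding taken with 10^-5 M 5-HT. Nonlinear least-squares fitting (EBDA/LIGAND); mean ± SEM, n=3.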

[12] = target: T2, 5-hydroxytryptamine receptor 1D; experiment: as §3; format: cell-based; remark: listed apart in the source
Outline: as §1, with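 “protein). Radioligands: [3H]-8-OH-DPAT (5-HT1A), [3H]-5-HT (5-HT1D), [3H]U-86170 (D2).” for “protein).”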

[13] = target: T2, 5-hydroxytryptamine receptor 1D; experiment: Ratio of receptor binding affinities of 5-hydroxytryptamine 1D receptor alpha vs 5-hydroxytryptamine 1D receptor beta
[14] = target: D(2) dopamine receptor (Rattus norvegicus, UniProt P61169); experiment: Binding affinity for rat dopamine D2 receptor expressed in CHO-K1 cells; format: cell-based
Outline: as §1, with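 “protein). Radioligands: [3H]-8-OH-DPAT (5-HT1A), [3H]-5-HT (5-HT1D), [3H]U-86170 (D2).” for “protein).”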

[15] = test system: Cavia porcellus; experiment: Effect of 6.250 (umol/kg, sc) compound on guinea pig rectal temperature (Hypothermia); format: functional; outline: as §4
[16] = test system: Cavia porcellus; experiment: The level of 5-HIAA (hypothalamus) measured by means of HPCL with electrochemical detection methods at 6.250 (umol/kg, sc); format: functional; outline: as §2
[17] = test system: Cavia porcellus; experiment: The level of 5-HIAA (prefrontal cortex) measured by means of HPCL with electrochemical detection methods at 6.250 (umol/kg, sc); format: functional; outline: as §2
[18] = test system: Cavia porcellus; experiment: The level of 5-HT (prefrontal cortex) measured by means of HPCL with electrochemical detection methods at 6.250 (umol/kg, sc); format: functional; outline: as §2

T2 sequence (P28221 whole entry): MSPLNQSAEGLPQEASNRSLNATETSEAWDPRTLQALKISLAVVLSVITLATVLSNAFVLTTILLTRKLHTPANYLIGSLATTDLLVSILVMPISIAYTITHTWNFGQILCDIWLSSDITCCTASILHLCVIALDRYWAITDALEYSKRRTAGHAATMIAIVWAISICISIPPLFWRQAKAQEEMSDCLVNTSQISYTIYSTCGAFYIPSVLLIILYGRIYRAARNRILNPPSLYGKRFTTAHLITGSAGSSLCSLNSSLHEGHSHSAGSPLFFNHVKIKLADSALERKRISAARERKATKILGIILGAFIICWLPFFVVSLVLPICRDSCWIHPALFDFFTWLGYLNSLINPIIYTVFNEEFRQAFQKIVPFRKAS
5-hydroxytryptamine receptor 1B, sequence (P28222 whole entry): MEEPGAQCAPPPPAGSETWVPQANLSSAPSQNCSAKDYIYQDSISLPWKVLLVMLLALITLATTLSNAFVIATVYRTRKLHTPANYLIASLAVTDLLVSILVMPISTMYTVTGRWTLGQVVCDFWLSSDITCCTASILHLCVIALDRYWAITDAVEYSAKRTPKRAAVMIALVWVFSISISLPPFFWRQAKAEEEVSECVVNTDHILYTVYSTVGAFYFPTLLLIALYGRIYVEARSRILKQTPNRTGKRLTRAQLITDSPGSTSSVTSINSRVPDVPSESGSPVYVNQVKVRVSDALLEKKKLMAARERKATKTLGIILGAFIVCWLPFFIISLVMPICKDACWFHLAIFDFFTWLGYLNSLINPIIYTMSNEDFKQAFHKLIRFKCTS
D(2) dopamine receptor, sequence (P61169 whole entry): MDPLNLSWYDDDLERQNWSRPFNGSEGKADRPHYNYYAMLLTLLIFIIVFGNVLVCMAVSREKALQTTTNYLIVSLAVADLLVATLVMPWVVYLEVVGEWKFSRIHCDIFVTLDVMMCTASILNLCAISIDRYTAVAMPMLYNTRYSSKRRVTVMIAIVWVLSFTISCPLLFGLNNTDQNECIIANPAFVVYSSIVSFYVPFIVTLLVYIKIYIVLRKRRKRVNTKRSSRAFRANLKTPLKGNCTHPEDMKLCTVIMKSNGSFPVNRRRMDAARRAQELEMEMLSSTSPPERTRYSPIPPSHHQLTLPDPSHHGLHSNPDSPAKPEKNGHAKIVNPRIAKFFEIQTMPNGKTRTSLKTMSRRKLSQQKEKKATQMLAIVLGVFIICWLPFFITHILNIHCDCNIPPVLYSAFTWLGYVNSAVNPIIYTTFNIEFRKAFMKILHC

| SMILES | Ki [1] [nM] | logD [2] | Ki [4] [nM] | Ki [7] [nM] | IC50 [11] [nM] | IC50 [12] [nM] | other results |
| --- | --- | --- | --- | --- | --- | --- | --- |
| COc1ccc(CNC(=O)/C=C/c2ccc3[nH]cc(CCN(C)C)c3c2)cc1 | 1.3 | 1.71 | 0.3 | 0.2 |  |  | Others [3]: 37%; Others [5]: 121%; Others [6]: -2.62; Others [8]: 49%; Others [9]: -1.62; Others [10]: 94% |
| CCCN(CCC)CCc1c[nH]c2ccc(O)cc12 |  | 1.24 |  |  | 820 | 820 |  |
| NCCc1c[nH]c2ccc(OS(=O)(=O)C(F)(F)F)cc12 | 18 | -0.24 | 2.8 | 14 |  |  | Ratio [13]: 5; Ki [14]: 658 nM |
| CCCN(CCC)C1CCc2cccc(O)c2C1 (centres undefined) [8-OH-DPAT] |  |  |  |  |  |  | Others [15]: 0.22; Others [16]: 37%; Others [17]: 34%; Others [18]: 126% |
| CCCN(CCC)CCc1c[nH]c2ccc(OCc3ccccc3)cc12 |  | 3.08 |  |  | 470 | 470 |  |
| CCN(CC)CCc1c[nH]c2ccc(O)cc12 |  | 0.28 |  |  | 77 | 77 |  |
